Where a SMILES comes first, the peptide text is derived from it. [ ]: non-standard residue; d: D form. Dab = NCC[C@H](N)C(=O)O
What was measured:
[1] = system: Acinetobacter baumannii; experiment: Ratio of MIC for Acinetobacter baumannii 649 measured in presence of 25% human serum to MIC for Acinetobacter baumannii 649 in absence of 25% human serum; assay type: functional
How it was run: (§1)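 Blood strain 649 was tested by MH broth microdilution with and without 25% (v/v) human serum added to the medium. The test used a final inoculum of 5 × 10^5 cfu/mL and incubation at 37 °C. The ratio is the MIC in serum over the MIC in MH alone.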

[2] = system: Acinetobacter baumannii; experiment: Antibacterial activity against Acinetobacter baumannii 649 measured after 24 hrs in presence of 25% human serum by microtiter dilution method; assay type: functional; details: Acinetobacter baumannii, 649, 24 h; how it was run: as §1
[3] = Therapeutic index, ratio of HC50 for human RBC to MIC for polymyxin B/colistin-resistant Acinetobacter baumannii M89963; assay type: toxicity; details: human red blood cells, read-out: TI
How it was run: (§2)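 T.I. = HC50/MIC. For HC50, peptide (quantified by amino acid analysis) was two-fold serially diluted over 12 concentrations up to 1000 μg/mL. It was incubated with 1% fresh human erythrocytes in PBS, pH 7.4, for 18 h at 37 °C. After 800g centrifugation, hemoglobin was read at 570 nm against water (100%) and no-peptide (0%) controls. HC50 came from a lysis-versus-concentration plot, average of 3 replicates.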

[4] = system: Acinetobacter baumannii; experiment: Antibacterial activity against Acinetobacter baumannii 649 measured after 24 hrs by microtiter dilution method; assay type: functional; details: Acinetobacter baumannii, 649, 24 h
How it was run: (§3)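 Broth microdilution in Mueller-Hinton (MH) medium. […] Plates were incubated 24 h at 37 °C. MIC was the lowest peptide concentration that inhibited growth, based on three sets of replicates.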

[5] = Therapeutic index, ratio of HC50 for human RBC to MIC for polymyxin B/colistin-resistant Acinetobacter baumannii M89955; assay type: toxicity; details: human red blood cells, read-out: TI; how it was run: as §2
[6] = Therapeutic index, ratio of HC50 for human RBC to MIC for polymyxin B/colistin-resistant Acinetobacter baumannii M89953; assay type: toxicity; details: human red blood cells, read-out: TI; how it was run: as §2
[7] = Therapeutic index, ratio of HC50 for human RBC to MIC for polymyxin B/colistin-resistant Acinetobacter baumannii M89951; assay type: toxicity; details: human red blood cells, read-out: TI; how it was run: as §2
[8] = Therapeutic index, ratio of HC50 for human RBC to MIC for polymyxin B/colistin-resistant Acinetobacter baumannii M89952; assay type: toxicity; details: human red blood cells, read-out: TI; how it was run: as §2
[9] = Therapeutic index, ratio of HC50 for human RBC to MIC for polymyxin B/colistin-resistant Acinetobacter baumannii M89949; assay type: toxicity; details: human red blood cells, read-out: TI; how it was run: as §2
[10] = Hemolytic activity against human RBC measured after 18 hrs by spectrophotometric method; assay type: ADME, cell-based, Erythrocyte; details: human red blood cells (erythrocytes)
How it was run: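 Peptide (amount by amino acid analysis), two-fold serial dilutions at 12 concentrations up to 1000 μg/mL, with 1% human erythrocytes in PBS pH 7.4, 37 °C, 18 h. Unlysed cells removed by centrifugation (800g); hemoglobin read at 570 nm. Water-lysed cells = 100%, no-peptide cells = 0%. HC50 from plot of % lysis vs concentration (μM), average of 3 replicates.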

[11] = Therapeutic index, ratio of HC50 for human RBC to MIC for polymyxin B/colistin-resistant Acinetobacter baumannii M89941; assay type: toxicity; details: human red blood cells, read-out: TI; how it was run: as §2
[12] = system: Acinetobacter baumannii; experiment: Antibacterial activity against Acinetobacter baumannii isolate 1001611 measured after 24 hrs by microtiter dilution method; assay type: functional; details: isolate 1001611, 24 h; how it was run: as §3
[13] = system: Acinetobacter baumannii; experiment: Antibacterial activity against Acinetobacter baumannii isolate 1007660 measured after 24 hrs by microtiter dilution method; assay type: functional; details: isolate 1007660, 24 h; how it was run: as §3
[14] = system: Acinetobacter baumannii; experiment: Antibacterial activity against Acinetobacter baumannii isolate 1021371 measured after 24 hrs by microtiter dilution method; assay type: functional; details: isolate 1021371, 24 h; how it was run: as §3
[15] = system: Acinetobacter baumannii; experiment: Antibacterial activity against Acinetobacter baumannii isolate 952654 measured after 24 hrs by microtiter dilution method; assay type: functional; details: isolate 952654, 24 h; how it was run: as §3
[16] = system: Acinetobacter baumannii; experiment: Antibacterial activity against Acinetobacter baumannii isolate 9383370 measured after 24 hrs by microtiter dilution method; assay type: functional; details: isolate 9383370, 24 h; how it was run: as §3
[17] = system: Acinetobacter baumannii; experiment: Antibacterial activity against Acinetobacter baumannii isolate 961997 measured after 24 hrs by microtiter dilution method; assay type: functional; details: isolate 961997, 24 h; how it was run: as §3
[18] = system: Acinetobacter baumannii; experiment: Antibacterial activity against Acinetobacter baumannii isolate 1002956 measured after 24 hrs by microtiter dilution method; assay type: functional; details: isolate 1002956, 24 h; how it was run: as §3
[19] = system: Acinetobacter baumannii; experiment: Antibacterial activity against Acinetobacter baumannii isolate 977751 measured after 24 hrs by microtiter dilution method; assay type: functional; details: isolate 977751, 24 h; how it was run: as §3
[20] = system: Acinetobacter baumannii; experiment: Antibacterial activity against Acinetobacter baumannii isolate 1035166 measured after 24 hrs by microtiter dilution method; assay type: functional; details: isolate 1035166, 24 h; how it was run: as §3
[21] = system: Acinetobacter baumannii; experiment: Antibacterial activity against Acinetobacter baumannii isolate 1010282 measured after 24 hrs by microtiter dilution method; assay type: functional; details: isolate 1010282, 24 h; how it was run: as §3
[22] = system: Acinetobacter baumannii; experiment: Antibacterial activity against Acinetobacter baumannii isolate 1010245 measured after 24 hrs by microtiter dilution method; assay type: functional; details: isolate 1010245, 24 h; how it was run: as §3
[23] = system: Acinetobacter baumannii; experiment: Antibacterial activity against Acinetobacter baumannii isolate 1017395 measured after 24 hrs by microtiter dilution method; assay type: functional; details: isolate 1017395, 24 h; how it was run: as §3
[24] = system: Acinetobacter baumannii; experiment: Antibacterial activity against Acinetobacter baumannii isolate 968886 measured after 24 hrs by microtiter dilution method; assay type: functional; details: isolate 968886, 24 h; how it was run: as §3
[25] = system: Acinetobacter baumannii; experiment: Antibacterial activity against Acinetobacter baumannii isolate 964304 measured after 24 hrs by microtiter dilution method; assay type: functional; details: isolate 964304, 24 h; how it was run: as §3
[26] = system: Acinetobacter baumannii; experiment: Antibacterial activity against Acinetobacter baumannii isolate 963659 measured after 24 hrs by microtiter dilution method; assay type: functional; details: isolate 963659, 24 h; how it was run: as §3
[27] = system: Acinetobacter baumannii; experiment: Antibacterial activity against Acinetobacter baumannii isolate 963618 measured after 24 hrs by microtiter dilution method; assay type: functional; details: isolate 963618, 24 h; how it was run: as §3
[28] = system: Acinetobacter baumannii; experiment: Antibacterial activity against Acinetobacter baumannii isolate 1018887 measured after 24 hrs by microtiter dilution method; assay type: functional; details: isolate 1018887, 24 h; how it was run: as §3
[29] = system: Acinetobacter baumannii; experiment: Antibacterial activity against Acinetobacter baumannii isolate 1035794 measured after 24 hrs by microtiter dilution method; assay type: functional; details: isolate 1035794, 24 h; how it was run: as §3
[30] = system: Acinetobacter baumannii; experiment: Antibacterial activity against Acinetobacter baumannii isolate 981650 measured after 24 hrs by microtiter dilution method; assay type: functional; details: isolate 981650, 24 h; how it was run: as §3
[31] = system: Acinetobacter baumannii; experiment: Antibacterial activity against Acinetobacter baumannii isolate 965463 measured after 24 hrs by microtiter dilution method; assay type: functional; details: isolate 965463, 24 h; how it was run: as §3
[32] = system: Acinetobacter baumannii; experiment: Antibacterial activity against polymyxin B/colistin-resistant Acinetobacter baumannii M89963 measured after 24 hrs by microtiter dilution method; assay type: functional; details: M89963, 24 h; how it was run: as §3
[33] = system: Acinetobacter baumannii; experiment: Antibacterial activity against polymyxin B/colistin-resistant Acinetobacter baumannii M89955 measured after 24 hrs by microtiter dilution method; assay type: functional; details: M89955, 24 h; how it was run: as §3
[34] = system: Acinetobacter baumannii; experiment: Antibacterial activity against polymyxin B/colistin-resistant Acinetobacter baumannii M89953 measured after 24 hrs by microtiter dilution method; assay type: functional; details: M89953, 24 h; how it was run: as §3
[35] = system: Acinetobacter baumannii; experiment: Antibacterial activity against polymyxin B/colistin-resistant Acinetobacter baumannii M89952 measured after 24 hrs by microtiter dilution method; assay type: functional; details: M89952, 24 h; how it was run: as §3
[36] = system: Acinetobacter baumannii; experiment: Antibacterial activity against polymyxin B/colistin-resistant Acinetobacter baumannii M89951 measured after 24 hrs by microtiter dilution method; assay type: functional; details: M89951, 24 h; how it was run: as §3
[37] = system: Acinetobacter baumannii; experiment: Antibacterial activity against polymyxin B/colistin-resistant Acinetobacter baumannii M89949 measured after 24 hrs by microtiter dilution method; assay type: functional; details: M89949, 24 h; how it was run: as §3
[38] = system: Acinetobacter baumannii; experiment: Antibacterial activity against polymyxin B/colistin-resistant Acinetobacter baumannii M89941 measured after 24 hrs by microtiter dilution method; assay type: functional; details: M89941, 24 h; how it was run: as §3

CC(=O)N[C@H](CCCCN)C(=O)N[C@H](CC(C)C)C(=O)N[C@@H](CCN)C(=O)N[C@H](CO)C(=O)N[C@H](CC(C)C)C(=O)N[C@H](CC(C)C)C(=O)N[C@@H](CCN)C(=O)N[C@@H](C(=O)N[C@H](CC(C)C)C(=O)N[C@H](CO)C(=O)N[C@@H](CCN)C(=O)N[C@H](C)C(=O)N[C@H](C)C(=O)N[C@H](C)C(=O)N[C@H](C)C(=O)N[C@H](C)C(=O)N[C@H](CC(C)C)C(=O)N[C@@H](CCN)C(=O)N[C@@H](C(=O)N[C@H](CC(C)C)C(=O)N[C@H](CC(C)C)C(=O)N[C@@H](CCN)C(=O)N[C@H](C)C(=O)N[C@H](CC(C)C)C(=O)N[C@H](CO)C(=O)N[C@@H](CCN)C(N)=O)[C@H](C)O)[C@H](C)O (Ac-[dK][dL][Dab][dS][dL][dL][Dab][dT][dL][dS][Dab][dA][dA][dA][dA][dA][dL][Dab][dT][dL][dL][Dab][dA][dL][dS][Dab]-NH2)
0.8 µM: MIC [4] | MIC [12] | MIC [13] | MIC [14] | MIC [15] | MIC [17] | MIC [18] | MIC [20] | MIC [21] | MIC [22] | MIC [23] | MIC [24] | MIC [27] | MIC [29] | MIC [31] | MIC [32] | MIC [33] | MIC [34] | MIC [35] | MIC [36] | MIC [37]
3.1 µM: MIC [19]
4: Ratio [1]
0.5 µM: MIC [28]
3 µM: MIC [2]
0.4 µM: MIC [26] | MIC [30]
1.5 µM: MIC [16] | MIC [25] | MIC [38]
8.6: selectivity ratio [3] | selectivity ratio [5] | selectivity ratio [6] | selectivity ratio [7] | selectivity ratio [8] | selectivity ratio [9] | selectivity ratio [11]
7.7 µM: HC50 at 18 h [10]

From ChEMBL document CHEMBL4339192, “De Novo Designed Amphipathic α-Helical Antimicrobial Peptides Incorporating Dab and Dap Residues on the Polar Face To Treat the Gram-Negative Pathogen, Acinetobacter baumannii” (J Med Chem, 2019)
